Series [1] deals with T1, Polyunsaturated fatty acid lipoxygenase ALOX15 (Homo sapiens, UniProt P16050).
T1 sequence (P16050 whole entry): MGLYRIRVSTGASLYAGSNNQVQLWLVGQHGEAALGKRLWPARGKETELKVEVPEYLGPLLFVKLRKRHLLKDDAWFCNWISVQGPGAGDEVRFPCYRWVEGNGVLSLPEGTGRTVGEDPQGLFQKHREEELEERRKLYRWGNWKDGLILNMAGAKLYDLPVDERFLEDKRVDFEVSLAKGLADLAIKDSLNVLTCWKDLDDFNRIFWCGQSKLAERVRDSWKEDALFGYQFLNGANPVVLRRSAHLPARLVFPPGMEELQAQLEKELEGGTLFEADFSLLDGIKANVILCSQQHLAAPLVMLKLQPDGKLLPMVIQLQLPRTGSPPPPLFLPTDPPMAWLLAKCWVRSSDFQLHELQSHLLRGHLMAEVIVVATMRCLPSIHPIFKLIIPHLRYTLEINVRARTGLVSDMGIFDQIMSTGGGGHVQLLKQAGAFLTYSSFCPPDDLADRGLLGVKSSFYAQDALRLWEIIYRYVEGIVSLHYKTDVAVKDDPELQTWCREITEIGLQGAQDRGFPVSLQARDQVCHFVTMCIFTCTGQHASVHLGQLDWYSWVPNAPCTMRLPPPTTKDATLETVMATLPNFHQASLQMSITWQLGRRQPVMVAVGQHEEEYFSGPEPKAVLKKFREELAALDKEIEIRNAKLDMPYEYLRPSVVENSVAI
Briefly: Inhibition of human N-terminal His6-tagged reticulocyte 15-lipoxygenase-1 after 15 mins by UV-vis spectrophotometer analysis. Particulars: for Ki: read-out: Ki(app).

Series [2] concerns the target T2, Polyunsaturated fatty acid lipoxygenase ALOX15B (Homo sapiens, UniProt O15296).
T2 sequence (O15296 whole entry): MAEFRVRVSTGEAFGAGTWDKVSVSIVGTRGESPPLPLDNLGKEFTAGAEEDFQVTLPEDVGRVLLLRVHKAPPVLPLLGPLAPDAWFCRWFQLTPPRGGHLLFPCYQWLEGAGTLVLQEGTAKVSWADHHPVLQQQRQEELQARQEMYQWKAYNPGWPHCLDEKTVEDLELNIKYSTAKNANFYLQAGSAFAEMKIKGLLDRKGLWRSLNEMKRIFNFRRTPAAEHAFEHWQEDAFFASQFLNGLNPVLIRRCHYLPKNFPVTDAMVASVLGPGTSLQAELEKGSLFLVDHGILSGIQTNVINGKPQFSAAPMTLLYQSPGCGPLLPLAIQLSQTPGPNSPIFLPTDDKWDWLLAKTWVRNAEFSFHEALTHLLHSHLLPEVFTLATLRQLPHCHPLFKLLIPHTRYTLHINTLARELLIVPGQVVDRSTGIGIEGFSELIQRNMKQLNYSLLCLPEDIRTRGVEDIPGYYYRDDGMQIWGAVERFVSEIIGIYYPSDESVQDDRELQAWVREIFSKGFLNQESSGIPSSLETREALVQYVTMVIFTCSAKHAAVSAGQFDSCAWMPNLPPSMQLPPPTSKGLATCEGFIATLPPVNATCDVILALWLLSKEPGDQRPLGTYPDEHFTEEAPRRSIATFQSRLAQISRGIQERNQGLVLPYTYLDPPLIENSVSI
Kind of series: Inhibition of human N-terminal His6-tagged epithelial 15-lipoxygenase-2 after 15 mins by UV-vis spectrophotometer analysis.

Series [3] deals with T3, Polyunsaturated fatty acid lipoxygenase ALOX12 (Homo sapiens, UniProt P18054).
T3 sequence (P18054 whole entry): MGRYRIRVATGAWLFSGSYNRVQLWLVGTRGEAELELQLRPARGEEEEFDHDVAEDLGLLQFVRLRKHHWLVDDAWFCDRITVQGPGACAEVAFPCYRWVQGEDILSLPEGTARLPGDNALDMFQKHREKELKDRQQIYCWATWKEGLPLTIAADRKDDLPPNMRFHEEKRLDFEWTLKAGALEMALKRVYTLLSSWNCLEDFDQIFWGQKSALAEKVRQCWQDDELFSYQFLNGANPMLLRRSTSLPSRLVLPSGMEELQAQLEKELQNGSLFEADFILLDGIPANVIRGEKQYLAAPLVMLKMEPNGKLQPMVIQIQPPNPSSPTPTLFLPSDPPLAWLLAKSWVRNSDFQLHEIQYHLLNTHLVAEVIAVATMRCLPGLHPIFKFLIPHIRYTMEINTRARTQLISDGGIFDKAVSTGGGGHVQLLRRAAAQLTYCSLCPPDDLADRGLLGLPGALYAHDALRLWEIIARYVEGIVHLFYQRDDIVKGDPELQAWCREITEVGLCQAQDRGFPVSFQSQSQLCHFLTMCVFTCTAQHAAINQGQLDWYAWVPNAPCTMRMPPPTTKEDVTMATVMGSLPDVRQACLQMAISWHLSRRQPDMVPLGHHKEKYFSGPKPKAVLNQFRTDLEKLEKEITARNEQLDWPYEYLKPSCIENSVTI
Kind of series: Inhibition of human N-terminal His6-tagged platelet 12-lipoxygenase after 15 mins by UV-vis spectrophotometer analysis.

In series [4] the target is T4, Polyunsaturated fatty acid 5-lipoxygenase (Homo sapiens, UniProt P09917).
T4 sequence (P09917 whole entry): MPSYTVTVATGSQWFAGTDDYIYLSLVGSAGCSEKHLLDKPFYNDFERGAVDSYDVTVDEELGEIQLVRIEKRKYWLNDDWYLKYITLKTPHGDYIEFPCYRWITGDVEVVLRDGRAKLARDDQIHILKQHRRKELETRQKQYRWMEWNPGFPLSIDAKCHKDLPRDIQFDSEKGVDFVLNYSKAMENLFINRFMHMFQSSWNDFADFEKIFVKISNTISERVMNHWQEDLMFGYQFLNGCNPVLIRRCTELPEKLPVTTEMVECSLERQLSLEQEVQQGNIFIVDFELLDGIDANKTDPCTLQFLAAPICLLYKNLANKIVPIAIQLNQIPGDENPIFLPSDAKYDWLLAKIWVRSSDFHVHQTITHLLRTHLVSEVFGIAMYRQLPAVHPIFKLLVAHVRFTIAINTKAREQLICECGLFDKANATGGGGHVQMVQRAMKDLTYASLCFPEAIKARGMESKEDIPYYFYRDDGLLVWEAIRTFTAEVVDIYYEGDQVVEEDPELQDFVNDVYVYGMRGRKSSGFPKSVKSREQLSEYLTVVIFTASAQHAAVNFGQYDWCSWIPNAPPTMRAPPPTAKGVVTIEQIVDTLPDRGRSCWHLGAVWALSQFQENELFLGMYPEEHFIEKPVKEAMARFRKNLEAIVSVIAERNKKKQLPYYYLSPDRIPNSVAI
Briefly: Inhibition of human 5-lipoxygenase after 15 mins by UV-vis spectrophotometer analysis.

Series [5] can be described thus: Selectivity ratio of IC50 for ovine COX1 over IC50 for human N-terminal His6-tagged reticulocyte 15-lipoxygenase-1. In outline:
(§1)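 COX inhibition: ~2 μg ovine COX-1 or human COX-2 preincubated 20 min with inhibitor, then added to 0.1 M Tris-HCl pH 8.0, 5 mM EDTA, 2 mM phenol, 1 μM hematin, 100 μM arachidonic acid at 37 °C; oxygen consumption via oxygen electrode; ibuprofen and DMSO as controls.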

Series [6] is filed under the species Homo sapiens. Briefly: Selectivity ratio of IC50 for human COX2 over IC50 for human N-terminal His6-tagged reticulocyte 15-lipoxygenase-1. The gist of the method: as §1
Series [7] is filed under the species Homo sapiens. Briefly: Selectivity ratio of IC50 for human N-terminal His6-tagged epithelial 15-lipoxygenase-2 over IC50 for human N-terminal His6-tagged reticulocyte 15-lipoxygenase-1.
Series [8] is filed under the species Homo sapiens. Briefly: Selectivity ratio of IC50 for human N-terminal His6-tagged platelet 12-lipoxygenase over IC50 for human N-terminal His6-tagged reticulocyte 15-lipoxygenase-1.
The species entered for series [9] is Homo sapiens. Kind of series: Selectivity ratio of IC50 for human 5-lipoxygenase over IC50 for human N-terminal His6-tagged reticulocyte 15-lipoxygenase-1.
Series [10] in a line: Solubility of the compound. The format is physicochemical.
The test system of series [11] is Radical scavenging activity. Kind of series: Antioxidant activity assessed as DPPH free radical scavenging activity at 5 uM. The format is functional.
The target of series [12] is T1, Polyunsaturated fatty acid lipoxygenase ALOX15. Briefly: Inhibition of human N-terminal His6-tagged reticulocyte 15-lipoxygenase-1 catalytic site assessed as 15-HPETE formation by Michaelis-Menten equation analysis.
Series [13] has the same target. Briefly: Inhibition of human N-terminal His6-tagged reticulocyte 15-lipoxygenase-1 allosteric site assessed as 15-HPETE formation by Michaelis-Menten equation analysis.

SMILES strings stand for the structures. The source made the active and inactive calls. No cut-off for these calls is given here. A value given as a limit tells only on which side of the number the result lay.

Consider `O=C(OCC#CCSc1nnc(-c2cccc3ccccc23)o1)c1cc2ccccc2s1`, for which the IC50 in series [1] was below 10 nM; in series [2], above 100000 nM; in [3], above 100000 nM; in [4], above 75000 nM. The Ki in series [1] was below 10 nM. The Ratio IC50 (in series [5]; in the series listed under Homo sapiens [6]; in the series listed under Homo sapiens [7]; in the series listed under Homo sapiens [8]; in the series filed under Homo sapiens [9]) was above 7500 in each case.
Regarding `O=C(CCC#CCSc1nnc(-c2cccc3ccccc23)o1)c1ccccc1`, the solubility entry in series [10] is reported as “Insoluble”.
In the case of `O=C(OCC#CCSc1nnc(-c2cccc3ccccc23)s1)c1cccs1`, in series [10], the solubility entry is listed as “Insoluble”.
In the case of `O=C(OCC#CCSc1nnc(-c2cc3ccccc3cc2O)o1)c1ccc(F)cc1`, in series [10], the solubility result is given as “Insoluble”.
For `O=C(OCC#CCSc1nnc(-c2cccc3ccccc23)o1)c1sc2ccccc2c1Cl`, in series [11], the result was inactive.
As to `O=C(OCC#CCSc1nnc(-c2cccc3ccccc23)o1)c1csc2ccccc12`, the Ki in series [1] is below 10 nM. Moreover, the result in [11] was inactive.
For the compound `O=C(OCC#CCSc1nnc(-c2cccc3ccccc23)o1)c1cnc[nH]1`, the Ki in series [1] is 1400 nM; in series [12] it was 870 nM; in [13] it was 8100 nM.

The IC50 is the concentration needed to halve the response being measured. A higher IC50 goes with weaker potency in that assay.
